Publication PMC10756989 (Heliyon, 2023)

Columns and labels:
[1] = molecular target: yeast α-glucosidase (Saccharomyces cerevisiae, UniProt P53341); experiment: α-glucosidase enzyme inhibitory activity; type: biochemical; conditions: for α-glucosidase percentage inhibition: at 250 μg/mL
[2] = Ferric; conditions: for FRAP IC50: ferric reducing power, 63–500 μg/mL, 700 nm; for Fe^3+ reducing power: at 500 μg/mL, Fig. 14
In short: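 Potassium ferricyanide reduction: test compound or Trolox (63–500 μg/mL) with 200 mM phosphate buffer and 1 % K3Fe(CN)6, 50 °C, 25 min. Then TCA (0.1 g/mL) is added, the mix is diluted with water, and 0.1 % FeCl3 is added before reading. Reducing capacity is estimated from a gallic acid standard curve.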

[3] = DPPH radical mopping capacity; conditions: DPPH 300 μM in methanol, 30 min, 516 nm
In short: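 Test compound or Trolox reference (63–500 μg/mL) mixed with DPPH in methanol and kept in the dark at ambient temperature. Absorbance is read against a control without sample or Trolox.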

[4] = molecular target: T1, pancreatic α-amylase (Homo sapiens, UniProt P04746); experiment: α-amylase enzyme inhibitory activity; type: biochemical; conditions: for percentage α-amylase inhibition: at 63 μg/mL, Fig. 5
T1 sequence (P04746 16-511): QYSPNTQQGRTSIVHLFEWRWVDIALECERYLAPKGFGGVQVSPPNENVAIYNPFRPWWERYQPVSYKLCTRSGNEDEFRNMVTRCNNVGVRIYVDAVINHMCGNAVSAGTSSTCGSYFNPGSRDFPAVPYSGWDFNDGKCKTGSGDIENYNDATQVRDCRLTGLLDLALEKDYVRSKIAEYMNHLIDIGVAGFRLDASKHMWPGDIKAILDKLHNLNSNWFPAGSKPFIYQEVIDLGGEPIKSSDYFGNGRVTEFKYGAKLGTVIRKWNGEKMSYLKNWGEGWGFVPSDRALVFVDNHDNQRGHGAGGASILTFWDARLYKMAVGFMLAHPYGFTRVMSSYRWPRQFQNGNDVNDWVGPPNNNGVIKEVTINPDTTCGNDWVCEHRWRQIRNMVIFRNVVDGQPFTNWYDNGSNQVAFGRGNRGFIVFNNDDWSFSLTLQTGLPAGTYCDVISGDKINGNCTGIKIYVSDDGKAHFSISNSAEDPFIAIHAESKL

[5] = Nitric oxide; conditions: for NO IC50: 10 mM sodium nitroprusside, pH 7.4 PBS, 25 °C, 546 nm; for NO scavenging activity: Fig. 12
In short: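 Test compound or Trolox reference at various concentrations, incubated 2 h with sodium nitroprusside in PBS. Griess reagent is added, with a further 5 min at 25 °C. Absorbance is read against a blank without test samples.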

Chain of yeast α-glucosidase (P53341 whole entry): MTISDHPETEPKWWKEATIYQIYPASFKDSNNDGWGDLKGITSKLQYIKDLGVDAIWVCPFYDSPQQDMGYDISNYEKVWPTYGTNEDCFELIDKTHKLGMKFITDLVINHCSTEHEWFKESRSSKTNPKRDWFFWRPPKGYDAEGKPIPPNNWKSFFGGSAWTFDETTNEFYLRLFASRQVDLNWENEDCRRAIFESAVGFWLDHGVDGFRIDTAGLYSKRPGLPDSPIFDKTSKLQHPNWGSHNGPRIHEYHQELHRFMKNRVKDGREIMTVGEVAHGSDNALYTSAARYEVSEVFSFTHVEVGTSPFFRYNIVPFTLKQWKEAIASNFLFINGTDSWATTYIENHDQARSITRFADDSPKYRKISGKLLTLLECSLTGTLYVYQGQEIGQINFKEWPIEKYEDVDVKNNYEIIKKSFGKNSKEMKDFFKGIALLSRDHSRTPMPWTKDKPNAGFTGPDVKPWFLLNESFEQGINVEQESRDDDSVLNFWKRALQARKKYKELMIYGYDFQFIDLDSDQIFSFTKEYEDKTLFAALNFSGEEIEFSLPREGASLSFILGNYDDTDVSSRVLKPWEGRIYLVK

Row | Structure (SMILES) | IC50 [1] | FRAP IC50 [2] | DPPH IC50 [3] | IC50 [4] | NO IC50 [5] | α-glucosidase inhibitory activity ([1]; at 500 μg/mL, compared with L1 and acarbose, Fig. 6) | percentage α-amylase inhibition [4] | α-glucosidase inhibitory effect ([1]; at 63–125 μg/mL, among the synthesised samples, Fig. 6) | NO IC50 ([5]; listed as Acarbose (Standard)) | α-glucosidase percentage inhibition ([1]; Fig. 6) | Fe^3+ reducing power [2] | NO scavenging activity ([5]; at 500 μg/mL) | NO scavenging activity ([5]; at 63–250 μg/mL, versus other compounds and Trolox)
1 | Cc1c(C)c2c(c(C)c1O)CCC(C)(C(=O)O)O2 (stereo not shown) [Trolox, reference compound] |  | 292.51 µg/mL | 13.62 µg/mL |  | 109.59 µg/mL |  |  |  |  |  |  |  | 
2 | C[C@H]1O[C@H](O[C@H]2[C@H](O)[C@@H](O)[C@@H](O[C@H]3[C@H](O)[C@@H](O)C(O)O[C@@H]3CO)O[C@@H]2CO)[C@H](O)[C@@H](O)[C@@H]1N[C@H]1C=C(CO)[C@@H](O)[C@H](O)[C@H]1O (stereo partly shown) [Acarbose, reference compound] |  | 292,51 μg/mL | 13,62 μg/mL |  |  |  | indistinguishable |  | 109,59 μg/mL |  |  |  | 

Further lines, with some results ahead:

Row | IC50 [1] | FRAP IC50 [2] | DPPH IC50 [3] | IC50 [4] | NO IC50 [5] | α-glucosidase inhibitory activity ([1]; at 500 μg/mL, compared with L1 and acarbose, Fig. 6) | percentage α-amylase inhibition [4] | α-glucosidase inhibitory effect ([1]; at 63–125 μg/mL, among the synthesised samples, Fig. 6) | NO IC50 ([5]; listed as Acarbose (Standard)) | Structure (SMILES) | α-glucosidase percentage inhibition ([1]; Fig. 6) | Fe^3+ reducing power [2] | NO scavenging activity ([5]; at 500 μg/mL) | NO scavenging activity ([5]; at 63–250 μg/mL, versus other compounds and Trolox)
3 | 653 µM | >500 µg/mL | 67,81 μg/mL | > 1580 µM | 91,21 μg/mL |  |  |  |  | CC(C)c1cccc(C(C)C)c1/N=C/c1ccc2ccccc2c1 [Compound L3, (E)-N-(2,6-diisopropylphenyl)-1-(naphthalen-2-yl)methanimine] |  |  |  | 
4 | 568 µM | >500 µg/mL | 35,69 μg/mL | > 1930 µM | 119,68 μg/mL | significantly greater activity | indistinguishable |  |  | Cc1cccc(C)c1/N=C/c1ccc2ccccc2c1 [Compound L2, (E)-N-(2,6-dimethylphenyl)-1-(naphthalen-2-yl)methanimine] | did not exhibit statistically significant differences | slightly better abilities | lower compared with the other test compounds and standard | 
5 |  | >500 µg/mL | 25,44 μg/mL | 215 µM | 70,91 μg/mL |  | indistinguishable | significantly higher inhibitory effect |  | Cc1cc(C)c(/N=C/c2ccc3ccccc3c2)c(C)c1 [Compound L1, (E)-N-mesityl-1-(naphthalen-2-yl)methanimine] | did not exhibit statistically significant differences | slightly better abilities |  | significantly higher
